Experiments:
[1] = tested on: Trypanosoma brucei brucei; test: Antitrypanosomal activity against Trypanosoma brucei brucei Lister 427 bloodstream forms incubated for 72 hrs by resazurin based assay; assay type: functional, organism-based; settings: for IC50: Lister 427, 72 h; for IC90: Lister 427, time 72 hrs
How it was run: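 T. brucei was screened first at 10 μM, with pentamidine as the reference and internal control. IC50 was determined when growth inhibition was above 50%, reported with a 95% confidence interval for the mean curve of the independent assays.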

[2] = Selectivity index, ratio of CC50 for human THP1 cells to IC50 for antitrypanosomal activity against Trypanosoma brucei brucei Lister 427 bloodstream forms; assay type: toxicity; settings: read-out: Ratio CC50/IC50
How it was run: (§1)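 Selectivity index was calculated as THP1 CC50 divided by parasite IC50.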

[3] = Cytotoxicity in human THP-1 cells assessed as reduction in cell viability incubated for 48 hrs hrs by MTT assay; assay type: toxicity, cell-based
Leishmania infantum = test: Antileishmanial activity against luciferase-expressing Leishmania infantum (MHOM/MA/67/ITMAP-263) axenic amastigotes incubated for 72 hrs by resazurin based assay relative to control; assay type: functional, organism-based; settings: MHOM/MA/67/ITMAP-263, 72 h, in the assay text read “promastigotes” for “axenic amastigotes”
[4] = Selectivity index, ratio of CC50 for human THP1 cells to IC50 for Antileishmanial activity against luciferase-expressing Leishmania infantum (MHOM/MA/67/ITMAP-263) axenic amastigotes incubated for 72 hrs by resazurin based assay relative to control; assay type: toxicity; settings: in the assay text read “promastigotes” for “axenic amastigotes”, read-out: Ratio CC50/IC50; how it was run: as §1

| SMILES | IC50 [1] [µM] | IC90 [1] [µM] | selectivity ratio [2] | CC50 at 48 h [3] [µM] | IC50 (Leishmania infantum) [nM] | selectivity ratio at 72 h [4] |
| --- | --- | --- | --- | --- | --- | --- |
| OCCCOc1cccc(Nc2ncnc3c(N/N=C/c4ccc(O)c(O)c4)ncnc23)c1 | 2.29 | 5.67 | 4 | 25 | – | – |
| OCCCOc1cccc(Nc2ncnc3c(N/N=C/c4ccc(O)cc4)ncnc23)c1 | 6.18 | 21.2 | 8 | 50 | – | – |
| NNc1ncnc2c(Nc3cccc(OCCCO)c3)ncnc12 | 9.89 | 24.1 | > 10 | > 100 | – | – |
| Oc1cc(/C=N/Nc2ncnc3c(Nc4cccc(OCc5ccncc5)c4)ncnc23)cc(O)c1O | 3.88 | 8.36 | > 26 | > 100 | – | – |
| COc1cc(/C=N/Nc2ncnc3c(Nc4cccc(OCCCO)c4)ncnc23)cc(OC)c1OC | 6.12 | 17.6 | 8 | 50 | – | – |
| COc1cc(/C=N/Nc2ncnc3c(Nc4ccc(OCCCO)cc4)ncnc23)cc(OC)c1O | 12.4 | 255 | 4 | 50 | – | – |
| COc1cc(/C=N/Nc2ncnc3c(Nc4ccc(OCCCO)cc4)ncnc23)ccc1O | 3.76 | 9.22 | 14 | 50 | – | – |
| Oc1ccc(/C=N/Nc2ncnc3c(Nc4cccc(OCc5ccncc5)c4)ncnc23)cc1O | 1.73 | 1.75 | > 58 | > 100 | – | – |
| OCCCOc1ccc(Nc2ncnc3c(N/N=C/c4ccc(O)cc4)ncnc23)cc1 | 12.9 | 88.3 | 3 | 50 | – | – |
| COc1ccc(/C=N/Nc2ncnc3c(Nc4cccc(OCCCO)c4)ncnc23)cc1OC | 2.72 | 8.17 | > 37 | > 100 | – | – |
| OCCCOc1cccc(Nc2ncnc3c(N/N=C/c4cc(O)c(O)c(O)c4)ncnc23)c1 | 3.26 | 14.5 | 15 | 50 | – | – |
| COc1cc(/C=N/Nc2ncnc3c(Nc4cccc(OCc5ccncc5)c4)ncnc23)cc(OC)c1O | 3.41 | 37.2 | > 29 | > 100 | – | – |
| NNc1ncnc2c(Nc3cccc(OCc4ccncc4)c3)ncnc12 | 0.94 | 1.24 | > 107 | > 100 | 3130 | > 32 |
| OCCCOc1ccc(Nc2ncnc3c(N/N=C/c4cc(O)c(O)c(O)c4)ncnc23)cc1 | 6.95 | 20.5 | > 14 | > 100 | – | – |
| NNc1ncnc2c(Nc3ccc(OCCCO)cc3)ncnc12 | 3.03 | 35.8 | > 33 | > 100 | – | – |
| COc1ccc(/C=N/Nc2ncnc3c(Nc4ccc(OCCCO)cc4)ncnc23)cc1O | 2.6 | 8.73 | 19 | 50 | – | – |
| COc1cc(/C=N/Nc2ncnc3c(Nc4ccc(OCCCO)cc4)ncnc23)cc(OC)c1OC | 3.32 | 37.7 | > 30 | > 100 | – | – |
| COc1ccc(/C=N/Nc2ncnc3c(Nc4ccc(OCCCO)cc4)ncnc23)cc1OC | 8.59 | 25.5 | 6 | 50 | – | – |
| COc1ccc(/C=N/Nc2ncnc3c(Nc4cccc(OCCCO)c4)ncnc23)cc1O | 6.57 | 18.7 | 8 | 50 | – | – |
| OCCCOc1ccc(Nc2ncnc3c(N/N=C/c4ccc(O)c(O)c4)ncnc23)cc1 | 1.9 | 2.07 | 5 | 25 | – | – |
| COc1cc(/C=N/Nc2ncnc3c(Nc4cccc(OCCCO)c4)ncnc23)ccc1O | 13.4 | 44.9 | 1 | 25 | – | – |
| COc1cc(/C=N/Nc2ncnc3c(Nc4cccc(OCCCO)c4)ncnc23)cc(OC)c1O | 6.06 | 18.1 | 4 | 50 | – | – |
| CCCCCCCCCCCCCCCCOP(=O)([O-])OCC[N+](C)(C)C [MILTEFOSINE] | – | – | – | 30.9 | 2210 | 1.3 |
| N=C(N)c1ccc(OCCCCCOc2ccc(C(=N)N)cc2)cc1 [PENTAMIDINE] | 0.00405 | – | 12800 | 51.8 | – | – |

From ChEMBL document CHEMBL5143753, “Pyrimido[5,4-d]pyrimidine-Based Compounds as a Novel Class of Antitrypanosomal and Antileishmanial Agents” (ACS Med Chem Lett, 2022)
